Assay outcomes (PubChem BioAssay)
Compounds with a hit are over-represented: about 1.8% of the library has one in this group of screens.
ATG4B inh: ATG4B (human) cysteine protease inhibition. inhibition, % at 8.33 µM. actives 0.51% (n = 340,000). Q9Y4P1. ATG4B cleavage of LC3-PLA2, NBD-HPC fluorescence, 1 h; in the data active means inhibition above about 40%
A1 inh: inhibitors of the anti-apoptotic protein A1, read as caspase activation | actives 0.066% (n = 330,000) | MEF A1-2A-BIM cells, Caspase-Glo 3/7 luminescence, 3 h; percent of clofoctol response, vehicle zero | caspase activation, % (test concentration not listed) | AID 2462;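 active means over half of replicate activation scores above 10%, or exactly half above 10 with the replicate mean above 10; inconclusive means replicate mean below 10 yet half the replicates above 10; inactive means over half of replicates below 10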
HDAC3 inhib: inhibitors of human histone deacetylase 3 | actives 0.15% (n = 320,000) | inhibition, % at 8.3 µM | O15379 | recombinant HDAC3, fluorogenic peptide/trypsin coupled, fluorescence | AID 2718; in the data active means inhibition above about 26%, passing the limit was not always enough; inconclusive means no clear call, values can overlap the other calls
Target sequence (O15379 whole entry, looked up): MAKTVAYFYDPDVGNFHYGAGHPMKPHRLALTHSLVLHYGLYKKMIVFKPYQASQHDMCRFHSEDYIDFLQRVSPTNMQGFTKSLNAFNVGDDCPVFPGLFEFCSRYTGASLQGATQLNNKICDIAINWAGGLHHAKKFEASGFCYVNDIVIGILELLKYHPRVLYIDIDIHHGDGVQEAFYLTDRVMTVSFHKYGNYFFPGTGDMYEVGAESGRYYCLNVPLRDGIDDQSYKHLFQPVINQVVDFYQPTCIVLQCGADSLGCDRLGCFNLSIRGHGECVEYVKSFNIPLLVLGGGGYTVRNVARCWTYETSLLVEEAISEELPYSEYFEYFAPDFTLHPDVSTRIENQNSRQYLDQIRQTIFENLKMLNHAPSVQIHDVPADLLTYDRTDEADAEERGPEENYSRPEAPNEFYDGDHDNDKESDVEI
AI-2 QS modul: modulates the Vibrio harveyi AI-2 quorum sensing system | Vibrio harveyi JMH597 AI-2 luminescence/OD600 ratio, 9 h; hits give low values; strain lacks LuxN and CqsS sensors; 0 = neutral-control median | activity change, % at 7.5 µM | actives 0.4% (n = 300,000) | AID 2094; in the data active means activity change below about -75%, passing the limit was not always enough; inconclusive means no clear call, values can overlap the other calls;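 further: luminescence divided by OD600 gain over 9 h not by final OD600 alone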
LANA-H2A inh: blocks KSHV LANA binding to histone H2A/H2B. actives 0.6% (n = 320,000). cell-free LANA-H2A/H2B peptide, fluorescence polarization. Q9QR71. AID 2629. inhibition, % (test concentration not listed); in the data active means inhibition mostly above about 10%, no sharp cut-off; inactive means mostly below about 6.7%
HKDC1 inhibitor: inhibitors of human hexokinase HKDC1; Q2TB90; recombinant HKDC1, G6PDH/diaphorase resazurin coupled fluorescence; inhibition, % at 20 µM; actives 0.16% (n = 340,000);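 active means inhibition above about 35% when tested at 20 µM, limit read from the data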;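 further: plate controls were DMSO wells with enzyme for no effect and DMSO wells lacking enzyme for full effect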
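Test system: Recombinant HKDC1 (HK5) hexokinase enzyme, produced in-house | Input: HKDC1 at 5 µg/mL | Buffer or medium: Tris pH 8.0 buffer with MgCl2, Tween-20, BSA, BME | Schedule: 90 min reaction incubation at room temperature, dark | Technique: Resazurin-to-resorufin fluorescence via G6PDH and diaphorase coupling, 525/613 nm | Controls: DMSO wells with and without enzyme mix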
JMH597 growth: retest: blocks Vibrio harveyi JMH597 growth. growth inhibition, % at 7.5 µM. AID 2726. OD600 absorbance, 9 h; lacks LuxN and CqsS sensors. shares compounds with AI-2 QS modul. actives 1% (n = 750);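 active means every replicate shows growth inhibition above 50%; inconclusive means at least half, but not all, replicates pass that cutoff; inactive means fewer than half of replicates pass it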
BB721 const-QS lum: retest counter-screen: luminescence loss in constitutive-on quorum sensing strain BB721. shares compounds with AI-2 QS modul. Vibrio harveyi BB721 luminescence, 9 h. inhibition, % at 7.5 µM. actives 95% (n = 750);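 active means inhibition above about 80% in every replicate, not just on average, limit read from the data; inconclusive means at least half of replicates past the limit, but not all; inactive means fewer than half of replicates past the limit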
BB721 growth rt: retest: inhibitors of Vibrio harveyi BB721 growth; OD600 absorbance, 9 h; shares compounds with AI-2 QS modul; growth inhibition, % at 7.5 µM; actives 3% (n = 750); AID 2728;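 active means every replicate shows growth inhibition above 50%; inconclusive means at least half but not all replicates above 50% inhibition; inactive means under half of replicates above 50% inhibition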
JMH597 AI-2 mod: Vibrio harveyi AI-2 signaling luminescence modulation – JMH597 strain, confirmation. Vibrio harveyi JMH597 AI-2 quorum sensing luminescence, 9 h; luxN and CqsS knockout, AI-2 only. actives 97% (n = 750). shares compounds with AI-2 QS modul. inhibition, % at 7.5 µM. AID 2736;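 active means every replicate shows more than 75% inhibition of signal versus neutral control wells; inconclusive means half to three quarters of replicates exceed 75% inhibition; inactive means fewer than half of replicates exceed 75% inhibition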
An asterisk follows results filed as active; ? = inconclusive; . = no result shown.

SMILES	ATG4B inh	A1 inh	HDAC3 inhib	AI-2 QS modul	LANA-H2A inh	HKDC1 inhibitor	JMH597 growth	BB721 const-QS lum	BB721 growth rt	JMH597 AI-2 mod
CCOC(=O)c1c(NC(=O)CSc2ncccn2)sc(C(=O)NC)c1C	-5	0	3	3	1	-1	.	.	.	.
Cc1cccc(Oc2coc3cc(O)ccc3c2=O)c1	-1	0	-20	-87*	4	-4	26	98*	44	98*
CC(C)=CCC/C(C)=C/Cc1c(O)ccc(C(=O)/C=C/c2ccc(O)cc2)c1O	12	1	8	26	9	1	.	.	.	.
O=C(C[C@H]1C/C=C\CC[C@H](Cc2ccc(F)cc2)C(=O)O[C@@H](c2ccccc2)CNC1=O)N[C@@H](CO)Cc1ccccc1	-25	-1	2	.	-7	0	.	.	.	.
Cc1ccc2[nH]c(C(=O)O)c(NC(=O)[C@@H]3C[C@@H]3c3ccccc3)c2c1	-7	0	4	15	-7	-2	.	.	.	.
CN(C)S(=O)(=O)c1ccc(NC(=O)CSc2ncnc3ccccc23)cc1	-9	0	.	-86*	.	-10	4	92*	6	94*
c1ccc(CNc2nc(-c3cccnc3)cs2)cc1	2	0	-2	-83*	4	-1	22	94*	12	97*
O=c1[nH]c(C(F)(F)C(F)(F)C(F)(F)F)no1	-6	.	.	.	.	-5	.	.	.	.
Cc1ccccc1C(=O)O/N=C(\N)Cc1cccs1	-2	-8	0	-87*	-2	-2	-7	95*	-8	96*
O=C(Nc1ccc2c(c1)OCO2)OCc1ccccc1	2	1	5	-93*	0	-11	-4	98*	18	98*
COc1ccccc1NC(=O)CSc1nncn1N	1	3	7	7	-3	2	.	.	.	.
CCc1ccc(N2C(=O)CN(Cc3ccc(OC)c(OC)c3)C2=S)cc1	0	0	-4	16	3	-8	.	.	.	.
O=C(COc1ccccc1F)Nc1ccc(S(=O)(=O)NCc2ccco2)cc1	-18	0	-1	-92*	-10	-1	29	99*	-12	99*
COCc1c(C(=O)Nc2cccc(S(=O)(=O)N3CCCCC3)c2)oc2ccccc12	3	0	-1	.	4	0	.	.	.	.
CCOc1cc(C)c(Cl)cc1S(=O)(=O)n1ccnc1	10	1	2	10	-2	-4	.	.	.	.
CN1CCN(C(=O)c2cccc(NS(=O)(=O)c3ccc(Br)cc3)c2)CC1	-5	0	-1	.	1	2	.	.	.	.
O=S(=O)(Nc1nccs1)c1ccc(Br)cc1	2	-1	7	23	2	2	.	.	.	.
CCCCC1CCC(C(=O)N(CC(C)C)c2c(N)n(Cc3ccccc3)c(=O)[nH]c2=O)CC1 (stereo not given)	5	29*	2	.	0	-1	.	.	.	.
COCCN(C(=O)c1cccc(OC)c1)c1nnc(-c2ccncc2)s1	-8	0	0	19	0	-2	.	.	.	.
COC(=O)c1ccc(CN2CCC(CO)(Cc3ccccc3Cl)CC2)cc1	11	-1	3	29	1	-5	.	.	.	.
O=[N+]([O-])c1ccc(NCCCNS(=O)(=O)c2ccccc2)cc1	-8	0	3	?	-4	-11	11	97*	6	97*
CC(C)(C)c1ccc(OCC(O)CN2CCc3ccccc3C2)cc1 (stereo not given)	9	0	3	-82*	-4	3	16	81*	1	88*
Cc1ccc(OCC(=O)NNC(=O)CSC(=S)N2CCCC2)cc1	0	.	.	.	.	-4	.	.	.	.
O=[N+]([O-])c1ccc(NC2CCCC2)cc1	-10	?	-1	-83*	-11	-5	28	93*	20	94*
COc1cccc(NC(=O)Cn2nnc(-c3ccccc3N)n2)c1	-6	0	2	-81*	2	-7	18	97*	34	97*
SMILES	ATG4B inh	A1 inh	HDAC3 inhib	AI-2 QS modul	LANA-H2A inh	HKDC1 inhibitor	JMH597 growth	BB721 const-QS lum	BB721 growth rt	JMH597 AI-2 mod
Cc1ccc(CC(=O)N2CCN(S(=O)(=O)c3ccccc3)CC2)cc1C	-9	0	-13	23	-1	1	.	.	.	.
O=C(NCc1ccccc1Cl)C(=O)c1c[nH]c2ccccc12	5	0	-1	-83*	-3	-11	-15	94*	16	95*
NC1=C(Cl)C(=O)c2ccccc2C1=O	-1	.	.	.	.	-16	.	.	.	.
COc1ccc(CNC(=O)Nc2cccc(Cl)c2)cc1	-1	-3	5	-94*	-4	-1	0	97*	14	98*
COc1cccc(-c2cc(C(=O)N3CCN(C(=O)c4ccco4)CC3)[nH]n2)c1	0	-1	-8	10	-1	-3	.	.	.	.
O=C(Cc1ccccc1F)Nc1ccc(SC(F)F)cc1	-12	-2	7	-83*	2	-6	23	94*	26	94*
CCCc1nnc(NC(=O)CCN2C(=O)c3ccccc3C2=O)s1	-13	0	6	-87*	3	2	13	94*	34	96*
O=C(Cn1c(=O)sc2ccccc21)Nc1ccc(S(=O)(=O)N2CCCC2)cc1	-10	0	2	-97*	-3	-3	15	99*	2	99*
O=C(CCl)NN1C(=O)NC(c2ccccc2)(c2ccccc2)C1=O	7	0	3	-95*	2	-4	25	98*	-226	98*
Cc1cc(NC(=O)NCc2ccccc2)c(=O)n(Cc2ccccc2F)c1	18	1	-3	18	3	-4	.	.	.	.
CCOC(=O)C1(Cc2ccccc2)CCN(Cc2cccn2-c2nccs2)CC1	4	0	1	9	14*	-6	.	.	.	.
CC(C)[C@H](NC(=O)NCCC1=CCCCC1)C(=O)O	4	0	-1	18	-3	-5	.	.	.	.
Cc1nn(Cc2ccc(C(=O)N3CCCC3)o2)c(C)c1[N+](=O)[O-]	3	.	.	9	.	-1	.	.	.	.
O=C(Nc1ccccc1OC(=O)c1ccccc1)c1ccccc1	-23	.	.	.	.	-3	.	.	.	.
O=C(CSc1nnc(Cc2cc(=O)[nH]c(=O)[nH]2)n1-c1ccccc1)N1CCCCC1	2	0	6	14	-2	-3	.	.	.	.
